# ABHD5-PLIN5 inh: ABHD5-PLIN5 protein interaction inhibition; Q00G26+Q8WTS1; Split G. princeps luciferase complementation, luminescence, 4 h; inhibition, % at 4 µM; hit rate 0.78% among 360,000; AID 602281;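 active means inhibition above the mean inhibition across every tested compound plus 3 SD, cut at about 22% in these data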
# NadD inh: blocks S. aureus nicotinate mononucleotide adenylyltransferase | purified NadD enzyme, colorimetric absorbance read-out | inhibition, % at 20 µM | hit rate 0.78% among 360,000; in the data active means inhibition above about 26%
# Rpn11 inh: blocks the human proteasome subunit Rpn11; O00487; human 26S proteasome, Ub4-pepOG fluorescence polarization; 20S core pre-blocked with epoxomicin; inhibition, % at 20 µM; hit rate 0.59% among 360,000;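 active means inhibition at 20 µM, scaled to each plate's controls, above about 33%, limit read from the data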
# Target sequence (O00487 whole entry, looked up): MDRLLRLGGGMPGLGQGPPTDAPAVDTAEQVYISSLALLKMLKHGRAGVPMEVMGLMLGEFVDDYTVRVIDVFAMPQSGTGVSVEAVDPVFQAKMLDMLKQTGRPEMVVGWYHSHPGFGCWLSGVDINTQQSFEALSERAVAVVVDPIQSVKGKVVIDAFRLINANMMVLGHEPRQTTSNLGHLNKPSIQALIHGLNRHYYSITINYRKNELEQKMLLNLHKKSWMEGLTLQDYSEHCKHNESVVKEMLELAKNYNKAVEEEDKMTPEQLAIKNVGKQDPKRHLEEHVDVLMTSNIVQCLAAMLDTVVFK
# Rin1-Abl PPI inh: inhibitors of human Rin1-Abl protein interaction | P00519+Q13671 | TR-FRET Rin1/Abl binding, biochemical | inhibition, % at 7.35 µM | hit rate 0.4% among 360,000; in the data active means inhibition above about 5%, passing the limit was not always enough
# Xi reactivation: activators of X-chromosome reactivation in mouse fibroblasts | XiGFP mouse fibroblasts, % GFP-positive cells imaging, 3 d; cells co-treated with 5-aza-dC sensitizer; scaled so ellipticine positive control = 100% | activation, % at 7.58 µM | hit rate 0.055% among 360,000;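 active means mean normalized replicate activation at least 10% and every replicate at or above 10%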
#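 System: 68-5-11 XiGFP fibroblast line | Buffer or medium: DMEM containing 5-aza-dC | Compound: Single point | Times: Compounds 3 days, fix/stain 15 min at room temperature | Benchmarks: Positive control ellipticine, 6 µM final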
# Rpn11 confirm: Rpn11 inhibition confirmation, single concentration. AID 602318. hit rate 29% among 1,900. inhibition, % at 20 µM. purified human 26S proteasome, Ub4-pepOG fluorescence polarization; proteasome pretreated with epoxomicin. shares compounds with Rpn11 inh
# MMP-2 counter: counter-screen for RPN11 inhibitors: inhibition of human MMP-2; shares compounds with Rpn11 inh; recombinant MMP-2, FRET peptide cleavage fluorescence; inhibition, % at 20 µM; hit rate 4% among 1,900; AID 602330;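 further: human MMP-2 activated beforehand with APMA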
# Thrombin inh: blocks bovine thrombin, flagging nonselective RPN11 hits. AID 602333. bovine thrombin cleavage of Ub4-pepOG, fluorescence polarization. inhibition, % at 20 µM. shares compounds with Rpn11 inh. hit rate 13% among 1,900;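 active means mean inhibition at least 40% at 20 µM, or signal 3 deviations below plate average, so some actives read negative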
# Numbers stand for hits; 0 = inactive; - = no result shown; + = active, no number. Rows were chosen to be rich in hits. Some 1.9% of all compounds tested hit in one or more screens of this group. Unless noted, no stated cut-off is given here; in the data, active means inhibition above about 40%; inactive means the rest.
SMILES,ABHD5-PLIN5 inh,NadD inh,Rpn11 inh,Rin1-Abl PPI inh,Xi reactivation,Rpn11 confirm,MMP-2 counter,Thrombin inh
CCC(=O)N1[C@H](CO)[C@@H](c2ccccc2)C12CN(Cc1cccnc1)C2,-,-,-,-,0,-,-,-
Cc1cc(/C=C2\Cc3ccccc3C2=O)c(C)n1-c1ccccc1,0,0,56,0,0,124,0,105
Cc1cc(NC(=O)CCC(=O)N(c2ccccc2)C(C(=O)NCC2CCCO2)c2cccnc2)no1 (stereo not drawn),0,0,54,0,-,0,0,0
Cc1cc(NC(=O)CCC(=O)N(c2cccnc2)C(C(=O)NC2CCCC2)c2ccccc2)no1 (stereo not drawn),0,0,0,0,-,-,-,-
C[C@@H]1CN([C@H](C)CO)C(=O)c2cc(NC(=O)C3CCCCC3)ccc2O[C@@H](C)CCCCO[C@@H]1CN(C)C(=O)c1ccncc1,-,-,-,-,0,-,-,-
O=C(c1ccc(S(=O)(=O)N2CCCC2)cc1)N1CCCCC1,0,0,0,0,0,-,-,-
Fc1ccc2c(c1)Sc1ccc(Cl)cc1CC2N1CCN(CCC2OCCO2)CC1 (stereo not drawn),0,0,0,0,0,-,-,-
O=S(=O)(c1ccc(Br)s1)N1CCN(c2ccccc2)CC1,0,0,52,0,-,0,0,0
Cc1ccc(C(=O)COC(=O)c2cc(=O)[nH]c3ccccc23)cc1C,0,0,100,0,0,59,0,0
OCC1(Cc2cccc(C(F)(F)F)c2)CCN(Cc2cc3ccccc3o2)CC1,0,0,0,0,0,-,-,-
CCOC(=O)c1nc2cc3n(c(CC(C)C)c-2c1C)CC(C)=C3C,0,0,56,0,-,0,0,0
O=C(CSc1nc2ccc(Cl)cc2[nH]1)NCc1ccco1,0,0,0,0,-,-,-,-
CC(=O)Nc1ccc(S(=O)(=O)N(C)c2ccccc2)cc1,0,0,0,0,-,-,-,-
O=C(CSc1nc(-c2ccccc2)c(-c2ccccc2)[nH]1)N1CCN(S(=O)(=O)c2ccccc2)CC1,0,0,+,0,-,0,0,0
C[C@H]1CCCCO[C@H](CN(C)C(=O)c2ccncc2)[C@@H](C)CN([C@@H](C)CO)C(=O)c2cc(NS(=O)(=O)c3ccc(F)cc3)ccc2O1,-,-,-,-,0,-,-,-
Clc1cccc2sc(N3CCOCC3)nc12,0,0,33,0,-,0,0,0
Cn1c(N/N=C/c2ccccc2)nc2sc3c(c2c1=O)CCC3,0,0,53,0,-,0,0,0
C[C@@H]1CN([C@@H](C)CO)C(=O)c2cc(NS(=O)(=O)c3cn(C)cn3)ccc2O[C@@H](C)CCCCO[C@@H]1CN(C)Cc1ccc(C(F)(F)F)cc1,-,-,-,-,0,-,-,-
O=C(O)CCN1C(=O)/C(=C/c2ccc(-c3nc4ccccc4s3)o2)SC1=S,0,0,+,0,-,173,0,0
C[C@@H](NC(=O)C[C@@H]1C[C@H]2c3cc(NC(=O)CN(C)C)ccc3O[C@H]2[C@@H](CO)O1)c1ccccc1,-,-,-,-,0,-,-,-
O=C(Nc1ccc2c(c1)OCO2)N[C@H]1CC[C@H](CCNC(=O)C2CCCC2)O[C@@H]1CO,-,-,-,-,0,-,-,-
COC(=O)c1ccc(C23CC4(C2)[C@H](CN(Cc2cccnc2)[C@@H]4c2ccccc2)C3c2ccccc2)cc1 (stereo partly drawn),0,0,44,0,0,0,0,0
CNC(=O)C[C@H]1CC[C@@H]2[C@H](COc3ccc(NC(=O)Nc4ccc(C)cc4)cc3C(=O)N2C)O1,-,-,-,-,0,-,-,-
O=C(c1ccnc(Cl)c1)N1CCCC(N2CCN(c3ccccc3F)CC2)C1 (stereo not drawn),0,0,53.5,0,0,0,0,0
COc1cc(/C=N\NC(=O)Cn2nnc3ccccc32)cc(OC)c1OC,0,0,0,0,-,-,-,-
CNc1ccc2c3c(cccc13)C(=O)N(C)C2=O,0,0,0,0,0,-,-,-
O=C(CCN1C(=O)/C(=C\c2cccs2)SC1=S)Nc1ccccn1,0,0,61,0,0,60,0,0
O=C(Nc1ccc(-n2cnnn2)cc1)c1cn2ccccc2n1,0,0,87,0,0,0,0,0
Cc1ccccc1NC(=S)NCc1cccs1,0,0,162,0,-,0,0,0
Cc1nc(SCc2nc3ccccc3[nH]2)c2oc3cc(Br)ccc3c2n1,0,0,83,0,0,45,0,43
